# Screens from PubChem.
# PKA-R1A activ: PKA-R1A complex activation | P00514+P68181 | AID 504707 | PKA-R1A dissociation, Cy5-IP20 fluorescence polarization; scaled: DMSO 0%, 113 µM cGMP 100% | activation, % at 11.4 µM | 340,000 compounds, 0.083% hits;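 active means percent activation above the mean of all tested compounds plus 3 SD, cut at about 19% in these data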;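 further: higher means more PKAc released from R1A so a rise in polarization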
# CCR6 antag: blocks CCL20-driven beta-arrestin recruitment at human CCR6 | P51684 | CHO-K1 CCR6 PathHunter beta-arrestin, luminescence, CCL20-stimulated | inhibition, % at 20 µM | 340,000 compounds, 0.49% hits | AID 493098;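 active means compounds whose inhibition of the agonist-driven luminescence signal at 20 µM reaches about 50%, limit read from the data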;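 further: cells stimulated with CCL20 at 14 nM final; plate controls were DMSO with CCL20 for no effect and DMSO without agonist for full effect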
# PKA-R2B activ: activates the human PKA-R2B holoenzyme complex. P22694+P31323. PKA-R2B holoenzyme dissociation, Cy5-IP20 fluorescence polarization; R2B truncated from residue 108, S112A mutant; 0% DMSO only, 100% 113 µM cGMP. activation, % at 11.4 µM. 340,000 compounds, 0.079% hits. AID 504700;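 active means activation above a cutoff set at the mean over all compounds plus 3 SD, cut at about 18% in these data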;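 further: higher means more holoenzyme dissociation and a rise in polarization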
# CXCR6 block: inhibitors of human CXCR6 receptor; 360,000 compounds, 0.36% hits; inhibition, % at 20 µM; O00574; CHO-K1 PathHunter CXCR6 beta-arrestin, luminescence; in the data active means inhibition above about 34%, passing the limit was not always enough;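 further: antagonist mode with CXCL16 agonist at 10 nM final; 0% = 10 nM CXCL16 with DMSO and 100% = unstimulated wells without agonist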
# APJ antag: APJ receptor antagonism; inhibition, % at 20 µM; CHO-K1 APJ beta-arrestin complementation, luminescence; P35414; 330,000 compounds, 0.32% hits;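 active means inhibition above about 40% at 20 µM, limit read from the data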;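 further: cells challenged with 10 nM apelin-13 agonist together with compound; plate controls were apelin-13 plus DMSO wells for no effect and DMSO wells lacking apelin-13 for full effect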
# Target sequence (P35414 whole entry, looked up): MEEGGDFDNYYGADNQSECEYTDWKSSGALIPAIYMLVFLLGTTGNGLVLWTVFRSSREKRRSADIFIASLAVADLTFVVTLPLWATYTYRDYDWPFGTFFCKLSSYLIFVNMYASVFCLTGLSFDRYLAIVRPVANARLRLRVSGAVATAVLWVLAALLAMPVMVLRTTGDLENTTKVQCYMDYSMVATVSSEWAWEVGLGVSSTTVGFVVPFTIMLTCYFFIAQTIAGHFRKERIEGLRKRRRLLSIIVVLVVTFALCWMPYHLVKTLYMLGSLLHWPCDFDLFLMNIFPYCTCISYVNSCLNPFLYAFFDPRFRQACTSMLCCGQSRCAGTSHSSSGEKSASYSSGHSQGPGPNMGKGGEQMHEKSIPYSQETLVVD
# APJ agonist: APJ receptor agonism. P35414. CHO-K1 APJ PathHunter beta-arrestin, luminescence; 0% DMSO wells, 100% apelin. activation, % at 20 µM. 330,000 compounds, 0.11% hits;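 active means activation more than six SD over the plate average, tested at 20 µM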;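 further: 0% = DMSO alone and 100% = apelin-13 at 10 nM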
#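 system = engineered CHO-K1 APJ arrestin reporter cells | input = 1000 cells per well | timing = overnight seeding, 90 min compound at 25 °C, 1 h detection | measured by = enzyme-fragment complementation luminescence | read-out = beta-arrestin recruitment to APJ as agonist activity, luminescent signal | control set = negative DMSO alone, positive Apelin-13 at 10 nM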
# APJ antag conf: confirmation of human APJ apelin receptor antagonists | shares compounds with APJ antag | APJ beta-arrestin recruitment, luminescence, antagonist mode | inhibition, % at 20 µM | 950 compounds, 66% hits; in the data active means inhibition above about 50%
# Numbers without * were called inactive; / = no result shown. Hits are enriched below; roughly 0.88% of the tested compounds scored in any of these assays.
SMILES,PKA-R1A activ,CCR6 antag,PKA-R2B activ,CXCR6 block,APJ antag,APJ agonist,APJ antag conf
CC(C)C[C@@H]1Cc2[nH][nH]c(=O)c2[C@H](c2ccc(Cl)cc2)O1,/,/,/,-1.8,/,/,/
O=C(Cn1nc(C(F)F)cc1C(F)F)NNC(=S)Nc1ccc(F)cc1,-3.0,12.3,3.8,11.9,18.6,-2.0,/
O=C(C[N+]1(CC#Cc2ccccc2)CCOCC1)c1ccc(Cl)cc1,-0.1,62.0*,1.1,41.9*,89.8*,-12.2,107.7*
CCOC(=O)c1nnc2cc(-c3ccccc3)nn2c1C,3.0,-6.0,-9.5,1.5,8.2,-3.7,/
CC(=O)NC12CC3CC(C1)CC(C(=O)Nc1nc4ccc(S(C)(=O)=O)cc4s1)(C3)C2,-7.5,0.8,1.9,1.7,7.4,-3.5,/
CCCCCC1CCC(c2n[nH]c(=S)n2C)CC1 (stereo not given),-9.2,42.5,-6.2,32.0,40.6*,-7.5,78.2*
COc1cccc(N=Nc2ccc3cccnc3c2O)c1,-4.5,41.5,-9.3,20.7,61.2*,-10.1,60.6*
CCOC(=O)[C@]12CCCC=C1N(Cc1ccco1)C(=O)[C@H](CC(=O)NCc1cccc(C(F)(F)F)c1)C2,/,/,/,3.2,/,/,/
CCN1C(=O)/C(=C2\C=Cc3ccccc3N2CC)SC1=S,-1.4,84.1*,2.9,56.8*,43.5*,-5.9,100.2*
CCOc1ccc(CN2CCN(Cc3c(C)nn(CC)c3C)CC2CCO)cc1 (stereo not given),3.1,1.0,-1.7,-19.0,10.3,-2.3,/
CC(=O)/C(=N\Nc1ccccc1Cl)Sc1cccc2cccnc12,-1.8,34.1,-5.4,21.8,1.3,-3.7,/
O=C(O)c1ccc(N2C(=O)/C(=C/C=C/c3ccccc3)SC2=S)cc1,3.6,13.7,-5.7,-0.9,2.4,-1.3,/
Cc1ccnc(NC(c2cccnc2)c2ccc3cccnc3c2O)c1 (stereo not given),-1.7,-27.1,-13.2,-1.4,-6.6,-3.1,/
O=S1(=O)CC(N2CCCCC2)CN1Cc1cn(Cc2ccc(F)cc2)nn1 (stereo not given),/,/,/,-7.0,/,/,/
COc1ccccc1NS(=O)(=O)c1cc([N+](=O)[O-])ccc1N/N=C/c1c(C)[nH]c2ccccc12,-4.2,58.5*,1.0,46.4*,58.3*,-13.2,84.0*
COc1cc(/C=C2\SC(=S)N(NC(=O)c3ccccc3O)C2=O)ccc1O,14.2,46.1,6.5,28.1,22.1,-9.0,/
O=C(CSc1nc2c(c(C(F)(F)F)n1)CCc1ccccc1-2)NCc1ccco1,8.2,13.7,0.7,-1.7,-18.1,-0.5,/
O=C1NC[C@H](CCCCN2C[C@H](Cc3ccccc3)N(Cc3ccccc3)C(=O)C2=O)N(CCc2ccccc2)C1=O,/,/,/,-0.6,/,/,/
CC(C)(C)c1cc(Br)c(O)c(N=Nc2ccc(S(=O)(=O)N3CCOCC3)cc2)c1,-4.5,52.1*,-16.9,29.3,43.5*,-2.5,45.8
O=C(C[N+]1(CC#Cc2ccccc2)CCCCC1)c1ccc(Cl)cc1,-1.4,30.2,-10.5,27.2,57.3*,-10.4,17.7
Cc1ccc(-c2cc3c(nn2)-c2ccccc2C3=O)cc1,-3.9,46.4,-5.3,9.4,43.3*,-12.9,147.0*
COc1cccc(N=Nc2ccc(O)c3ncccc23)c1,3.0,60.1*,-12.2,90.3*,66.3*,-14.0,96.4*
CCCC(=O)Nc1nnc(SCC(=O)N2C(C)CCCC2C)s1 (stereo not given),2.0,3.0,9.2,2.7,-8.3,-2.0,/
O=C/C(=C\Nc1ccc(S(=O)(=O)CCO)cc1)c1nc2cc(Cl)ccc2o1,-7.7,44.0,2.0,12.1,104.8*,0.6,14.3
Nc1c(N2CCN(c3ccccc3)CC2)c2ccccc2oc1=O,-8.0,60.3*,0.6,29.7,46.3*,-9.0,56.6*
SMILES,PKA-R1A activ,CCR6 antag,PKA-R2B activ,CXCR6 block,APJ antag,APJ agonist,APJ antag conf
Cc1ccc(-c2c(C(=O)N/N=C/c3cccc(Cl)c3)nnn2-c2nonc2N)cc1,-11.7,18.4,-3.7,8.9,52.9*,-8.1,62.4*
CNC[C@H](CC1CCCCC1)NC[C@H](Cc1ccccc1)NCCC12CC3CC(CC(C3)C1)C2,1.8,/,8.7,35.9,44.5*,-3.1,39.1
C=C1C[C@@H]2C[C@@H]2CN(S(=O)(=O)c2ccc(C)cc2)[C@@H]1COCc1ccccc1,/,/,/,-7.8,/,/,/
COc1ccc(N=Nc2ccc(O)c3ncccc23)cc1,2.1,38.2,-13.2,23.4,45.7*,-8.8,83.6*
CC(C)(C)S(=O)(=O)N1C[C@@H]2CC/C=C\C/C(c3ccccc3)=C\2[C@H]1CCO,-0.8,4.7,-5.5,0.3,/,/,/
O=[N+]([O-])c1ccc(O)c(-c2nc(-c3ccccc3)c(-c3cccs3)[nH]2)c1,-6.4,45.5,-0.2,28.2,41.5*,-5.7,54.0*
COc1cccc(C(C(=O)NC(C)(C)C)N(C(=O)CCC(=O)Nc2cc(C)on2)C(C)(C)C)c1OC (stereo not given),-6.2,22.2,-12.9,4.1,2.9,-3.4,/
O=C(NNC(=S)Nc1ccc(Cl)cc1Cl)c1ccc(N2CCOCC2)c([N+](=O)[O-])c1,-9.5,26.8,-9.2,25.3,40.4*,-5.1,62.4*
COc1ccc2[nH]c(=O)cc(C(=O)O)c2c1,0.9,5.8,4.6,-0.5,-4.0,-0.3,/
CCN(C(=O)COC(=O)c1cccnc1SC)C1CCS(=O)(=O)C1 (stereo not given),1.4,-3.0,2.2,-8.9,44.6*,-3.5,32.9
COc1ccc(OC)c(-n2c(-c3ccc(O)cc3O)n[nH]c2=S)c1,4.8,5.2,3.2,5.4,-4.7,1.7,/
CC1=C(C(=O)N2CCCCCC2)CC(CC(=O)NCCc2ccccn2)C(=O)N1CCC1=CCCCC1 (stereo not given),/,/,/,9.9,/,/,/
CCOC(=O)c1nnc2c(Br)c(-c3ccccc3)nn2c1C,0.1,38.4,-9.4,27.8,44.0*,-13.0,14.6
COc1cc(/C=C2\SC(=S)N(N(C)c3ccccc3)C2=O)ccc1O,-1.8,14.5,3.8,2.7,56.4*,-10.9,95.4*
Cc1ccc(NS(=O)(=O)c2cc([N+](=O)[O-])ccc2N/N=C/c2sc(N3CCOCC3)nc2-c2ccccc2)c(C)c1,-6.1,59.6*,-14.9,49.4*,67.9*,-8.8,118.5*
O=C1c2ccccc2-c2nnc(-c3ccc(F)cc3)cc21,-0.7,45.3,-3.8,20.4,7.5,-6.7,/
CC(C)(C)C(=O)NC(=S)NNC(=O)c1ccc(-c2ccccc2)cc1,-9.6,101.9*,-10.6,84.0*,66.3*,-8.6,111.9*
CC(/C=N/n1c(C2CCCCC2)n[nH]c1=S)=C\c1ccccc1,-12.6,33.3,-18.5,11.9,46.7*,-5.3,78.4*
